The source of these data is ChEMBL document CHEMBL1142414, “Comprehensive mechanistic analysis of hits from high-throughput and docking screens against beta-lactamase” (J Med Chem, 2008).

T1 sequence (P25779 whole entry): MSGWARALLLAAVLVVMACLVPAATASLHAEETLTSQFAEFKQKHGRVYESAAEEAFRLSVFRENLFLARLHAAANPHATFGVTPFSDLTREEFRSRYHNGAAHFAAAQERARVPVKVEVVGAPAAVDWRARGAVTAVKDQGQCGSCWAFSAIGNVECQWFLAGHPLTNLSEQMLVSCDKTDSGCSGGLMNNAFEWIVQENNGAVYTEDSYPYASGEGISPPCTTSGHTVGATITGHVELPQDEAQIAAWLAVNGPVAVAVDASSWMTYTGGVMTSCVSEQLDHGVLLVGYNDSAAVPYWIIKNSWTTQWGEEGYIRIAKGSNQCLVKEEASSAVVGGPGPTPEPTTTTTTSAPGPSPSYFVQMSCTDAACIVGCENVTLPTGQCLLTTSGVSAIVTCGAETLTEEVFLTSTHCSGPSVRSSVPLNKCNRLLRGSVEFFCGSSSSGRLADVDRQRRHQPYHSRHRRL

Target in one assay: not listed separately
As to the kind of experiment: Inhibition of beta-lactamase AmpC. The method, boiled down: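 Cuvette assay with 1 nM AmpC β-lactamase and 200 µM nitrocefin, Triton X-100 at either 0.00002 or 0.1%. Compound and enzyme preincubated 5 min, then substrate added to start the reaction.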
Broadly, the Ki is a dissociation constant, usually derived from enzyme kinetics or from competition with a known ligand. Higher therefore signals lower affinity. For the molecule `O=C(O)c1ccc2c(c1)C(=O)N([C@H](Cc1c[nH]c3ccccc13)C(=O)O)C2=O`, the Ki came to 17 µM.

In general, IC50 refers to the concentration needed to halve the response being measured. The molecule `CCOc1ccccc1CNC(=O)c1cc2occc2n1C` displayed an IC50 of over 600 µM.

Regarding `O=C(O)c1ccc2c(c1)C(=O)N([C@H](Cc1ccc3ccccc3c1)C(=O)O)C2=O`, affinity was put at a Ki of 14 µM.

Regarding `O=C(O)c1ccc2c(c1)C(=O)N([C@H](Cc1cccc3ccccc13)c1nnn[nH]1)C2=O`, the affinity corresponds to a Ki of 41 µM.

`COc1cccc(-c2nccc(-n3ccnc3)n2)c1` displayed an IC50 of over 600 µM.

For `CC(C)CC(C(=O)O)N1C(=O)c2ccc(C(=O)O)cc2C1=O` (racemic), the Ki came to 1200 µM.

Take `c1cc2c3c(c1)c1c(n3CCNC2)CCCC1`: the half-maximal inhibitory concentration (IC50) is over 600 µM.

`O=C(O)C(Cc1ccccc1)N1C(=O)c2ccccc2C1=O` (racemic): the inhibitory constant (Ki) stood at 830 µM.

Consider `CC1=C/C(=C\c2ccc3c(c2)OCO3)C(=O)S1`, for which the half-inhibitory concentration (IC50) is over 600 µM.

Consider `COc1cc2c(=O)n(Cc3ccco3)c(=O)n(CC(=O)c3cccc(Br)c3)c2cc1OC`, for which the IC50 is over 600 µM.

In the case of `N#Cc1cccc(-c2nc(NCc3cccnc3)c3ccccc3n2)c1`, the half-maximal inhibitory concentration (IC50) is over 600 µM.

Take `O=C(O)c1ccc2c(c1)C(=O)N(C(Cc1ccccc1)C(=O)O)C2=O` (racemic): the affinity, expressed as Ki, was 210 µM.

`CCOC(=O)/C(C(C)=O)=C1\OC(=O)c2ccccc21` had a concentration for half-maximal inhibition (IC50) of 43 µM.

`CSCCC(C(=O)O)N1C(=O)c2ccc(C(=O)O)cc2C1=O` (racemic) returned a Ki of 1300 µM.

In turn, `O=C(O)c1ccc2c(c1)C(=O)N(CCc1ccc(O)cc1)C2=O` gave an inhibition constant Ki of 360 µM.

Molecule `O=C(O)CN1C(=O)c2ccc(C(=O)O)cc2C1=O` came in with a Ki of 6900 µM.

As to `O=C(O)c1ccc2c(c1)C(=O)N([C@@H](Cc1ccc(O)cc1)C(=O)O)C2=O`, the Ki was determined as 158 µM.

The molecule `COc1cccc(-c2ccc3ncnc(NCc4ccc(OC)cc4OC)c3c2)c1` registered a concentration for half-maximal inhibition (IC50) of over 600 µM.

With `COc1ccc(-c2cc(C(=O)NCc3ccccc3)no2)cc1OC`, the 50% inhibitory concentration (IC50) is over 600 µM.

In the case of `CN(C)C/C=C(\c1ccc(Br)cc1)c1cccnc1`, the IC50 was over 600 µM.

Target in the next assay: not listed separately
Kind of assay: Inhibition of beta-lactamase AmpC in presence of 0.1% Triton X-100. The method, boiled down:
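Cuvette assay with 1 nM AmpC β-lactamase and 200 µM nitrocefin, Triton X-100 at either 0.00002 or 0.1%. Compound and enzyme preincubated 5 min, then substrate added to start the reaction. Nitrocefin hydrolysis read at 482 nm by UV–visible spectrophotometry at room temperature.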
For the molecule `CCOC(=O)/C(C(C)=O)=C1\OC(=O)c2ccccc21`, the IC50 came to 58 µM.

A further assay has as its target T1, Cruzipain (Trypanosoma cruzi, UniProt P25779). As to the kind of experiment: Inhibition of cruzain in presence of 0.01% Triton X-100. The method, boiled down:
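Recombinant cruzain (10 nM) in 0.1 M sodium acetate pH 5.5 with 5 mM DTT and 0.01% Triton X-100, substrate 2.5 µM Z-Phe-Arg-AMC. Cleavage read fluorimetrically in 96-well format, excitation 355 nm, emission 460 nm.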
For the molecule `CC(C)[C@H](NC(=O)OC(C)(C)C)c1nnc(S(=O)(=O)Cc2c(F)cccc2Cl)o1` (stereo in doubt), the IC50 was under 1 µM.

On to `CCOC(=O)/C(C(C)=O)=C1\OC(=O)c2ccccc21`, for which the IC50 is under 600 µM.

In another assay the target is T1, Cruzipain. As to the kind of experiment: Inhibition of cruzain.
In the case of `CC(C)[C@H](NC(=O)OC(C)(C)C)c1nnc(S(=O)(=O)Cc2c(F)cccc2Cl)o1` (stereo in doubt), the IC50 was under 1 µM.

`CCOC(=O)/C(C(C)=O)=C1\OC(=O)c2ccccc21` registered an IC50 of under 600 µM.

System in the next assay: not listed separately
Kind of assay: Inhibition of chymotrypsin. The method, boiled down: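 Chymotrypsin (28 nM) preincubated 5 min with inhibitor, then reaction started with 200 µM N-succinyl-Ala-Ala-Pro-Phe p-nitroanilide. In the no-preincubation variant, inhibitor and substrate were mixed first and enzyme was added to start. Progress read at 410 nm.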
With `COc1cccc(-c2nccc(-n3ccnc3)n2)c1`, the IC50 is over 600 µM.

As to `c1cc2c3c(c1)c1c(n3CCNC2)CCCC1`, the IC50 was over 600 µM.

For `CC1=C/C(=C\c2ccc3c(c2)OCO3)C(=O)S1`, the half-maximal inhibitory concentration (IC50) was over 600 µM.

`N#Cc1cccc(-c2nc(NCc3cccnc3)c3ccccc3n2)c1` gave an IC50 of over 600 µM.

On to `COc1cccc(-c2ccc3ncnc(NCc4ccc(OC)cc4OC)c3c2)c1`, for which the IC50 is over 600 µM.

As to `COc1ccc(-c2cc(C(=O)NCc3ccccc3)no2)cc1OC`, the IC50 is over 600 µM.

Consider `CN(C)C/C=C(\c1ccc(Br)cc1)c1cccnc1`, for which the IC50 is over 600 µM.
